Read-outs that look alike come from different tables or passages of the source. Positions of bridges follow the written chain, without caps; N, C: chain ends. Non-standard residues stand in square brackets, D forms with d. Residues, ends and D or L forms follow the SMILES beside them. *: point of attachment. Gly(octyl) = CCCCCCCC[C@H](N)C(=O)O; Octanoyl = CCCCCCCC(=O)*; Dab = NCC[C@H](N)C(=O)O A value given as a limit tells only on which side of the number the result lay.

In series [1] the test system is polymyxin-resistant clinical isolates of P. aeruginosa, A. baumannii, and K. pneumoniae. Description: MIC screen against polymyxin-resistant Gram-negative clinical isolates. The format is cell-based. Conditions: for MICs: polymyxin-resistant clinical isolates of P. aeruginosa, A. baumannii, K. pneumoniae. The gist of the method:
(§1)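 Broth microdilution in cation-adjusted Mueller–Hinton broth. […] Plates were incubated 18–20 h at 37 °C. MIC was taken as the lowest concentration inhibiting visible growth.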

The test system of series [2] is panel of ATCC and clinical isolates. As to the kind of experiment: MIC in the presence of Mg2+. Conditions: addition of 16 mM of Mg2+; data not shown. Format: cell-based. The essentials:
as §1

For another series, the system named is purified LPS. Description: Dansyl-polymyxin LPS displacement binding assay. The gist of the method:
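LPS was purified from bacteria, and its molar concentration was set by the purpald Kdo assay. Test compound binding to LPS was read as displacement of a synthetic dansyl-polymyxin probe, using the group's published protocol.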

Series [3] relates to polymyxin-resistant clinical isolate of P. aeruginosa. Description: Neutropenic mouse lung infection model. Conditions: 24 h after single-dose treatment (40 mg/kg); inoculum 5.42 ± 0.54 log CFU/lung. The format is in vivo. The gist of the method:
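The model used neutropenic mice with lung infection, following the group's earlier protocol. One polymyxin-susceptible and one polymyxin-resistant P. aeruginosa strain were used. Lung bacterial burden was counted at 0 and 24 h after treatment.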

The nature of series [4]: Pharmacokinetics after single-dose intravenous administration in rats. To be noted: rat, in vivo.
Series [5] in a line: Tolerability after bolus dose in rats. The format is in vivo, rat. To be noted: intravenous bolus, 0.75 mg/kg.
A short description of series [6]: Tolerability after bolus dose in mice. Format: in vivo, mouse. To be noted: subcutaneous bolus, 40 mg/kg.
Series [7] deals with polymyxin-resistant clinical P. aeruginosa isolate. Description: MIC by broth microdilution, polymyxin-resistant P. aeruginosa isolate. Format: cell-based, Pseudomonas aeruginosa. The gist of the method:
(§2)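 Broth microdilution was run in cation-adjusted Mueller–Hinton broth in polypropylene plates. The inoculum was about 10^6 cfu/mL, mixed 1:1 with broth containing test compound (0 to 128 mg/L). Plates were incubated 18–20 h at 37 °C. MIC was the lowest concentration with no visible growth.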

Series [8] relates to polymyxin-susceptible P. aeruginosa ATCC 27853. As to the kind of experiment: MIC by broth microdilution, P. aeruginosa ATCC 27853. The format is cell-based, Pseudomonas aeruginosa. The gist of the method: as §2
Series [9] has as its system polymyxin-resistant clinical P. aeruginosa isolate. As to the kind of experiment: Static time-kill, polymyxin-resistant P. aeruginosa isolate. Format: cell-based, Pseudomonas aeruginosa. To be noted: 32 mg/L.
The subject of the next series is human red blood cells. As to the kind of experiment: Hemolysis of human red blood cells. The format is cell-based. To be noted: concentrations up to 32 mg/L.
For series [10] the following is noted: rats ref 23; cited from earlier work.
The nature of series [11]: Plasma protein binding by equilibrium dialysis. The format is in vitro ADME. To be noted: pooled healthy human plasma.
Series [12] in a line: Nephrotoxicity in mice, kidney histopathology. The format is in vivo, mouse. Conditions: subcutaneous, accumulated dose 105 mg/kg. The gist of the method: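 Mice (three groups, n = 3) received subcutaneous injections over 3–4 days to an accumulated 105 mg/kg of test compound or polymyxin B sulfate, with a saline control. Kidneys were formalin-fixed (10%) and sectioned through cortex, medulla and papilla, then stained and graded: grade 1 (mild tubular damage) = 1, grade 2 (severe, necrosis) = 4, grade 3 (cortical necrosis/infarction) = 10.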

Regarding `CCCCCCCC[C@@H]1NC(=O)[C@@H](Cc2ccccc2)NC(=O)[C@H](CCN)NC(=O)[C@@H](NC(=O)[C@H](CCN)NC(=O)[C@@H](NC(=O)[C@H](CCN)NC(=O)CCCCCCC)[C@@H](C)O)CCNC(=O)[C@H]([C@@H](C)O)NC(=O)[C@H](CCN)NC(=O)[C@H](CCN)NC1=O` [FADDI-002] (Octanoyl-[Dab]T[Dab][Dab][Dab][dF][Gly(octyl)][Dab][Dab]T; lactam 4-C), in series [1] (panel of polymyxin-resistant Gram-negative clinical isolates), the antimicrobial activity entry was “potent antimicrobial activity”. In addition, in [2], the “increase in MICs on addition of Mg2+” value is on record as not above 2 fold. Moreover, the “higher LPS binding affinity compared to PMB and colistin” value in the series on purified LPS is “up to 27.1 fold”. For the same molecule, the “bacterial burden in the lungs” value in series [3] was 4.75 ± 0.80 log CFU/lung. In series [4], this molecule came in with a Vd of 0.195 to 0.313 L/kg, a clearance of 0.0396 to 0.078 L/h/kg and a half-life of 2.77 to 3.4 h. Also, in series [5], the adverse effects result is recorded as “no adverse effects were observed”. Moreover, the adverse effects entry in series [6] is “no adverse effects were observed”.
colistin yielded a minimal inhibitory concentration (MIC) in series [7] of more than 128 mg/L. In series [8], this molecule gave a minimal inhibitory concentration (MIC) of 1 mg/L. The MICs in series [1] is listed as more than 128 mg/L. Also, the “bacterial killing in time-kill” value in series [9] is “no killing was observed”. Moreover, the “bacterial burden in the lungs” value in series [3] is given as 6.71 ± 0.46 log CFU/lung. Also, the “hemolysis of human red blood cells” value in the series on human red blood cells is on record as “no detectable hemolysis”. Besides, in series [10], the half-life was 1.24 h, the total clearance is 0.312 L/h/kg and the volume of distribution is 0.496 L/kg.
Polymyxin B [PMB] registered an MICs in [1] of more than 128 mg/L. Further, in series [2], the “increase in MICs on addition of Mg2+” value is 16 fold. Further, in series [11], the “plasma protein binding (bound)” value is approximately 51%. Further, the “hemolysis of human red blood cells” value in the series on human red blood cells is “no detectable hemolysis”. In addition, in series [12], the “histological grade of kidney lesions” value is reported as “grade 1”.

Source of the values: PMC4033650 (ACS Chemical Biology, 2014).
